The results in this text go back to ChEMBL document CHEMBL3097997, “Synthesis and anticancer activities of thieno[3,2-d]pyrimidines as novel HDAC inhibitors” (Bioorg Med Chem, 2014).

Molecules are shown by their SMILES.

The subject of assay [1] is HCT-116. The assay is described as follows: Cell cycle arrest in human HCT116 cells assessed as accumulation at S phase at 10 uM after 24 hrs by propidium iodide staining-based flow cytometric analysis (reference value: 36.3%). Type of assay: functional. The method in brief: (§1)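 HCT-116 cells seeded at 2 × 10^5 per well in six-well plates, treated 24 h with compound at 2.5, 5 or 10 μM alongside untreated control, then harvested, fixed in cold 70% ethanol and stained with PI solution (final 50 μg/mL PI, 0.1 mg/mL RNase A, 0.05% Triton X-100) for 40 min at 37 °C. Phase distribution read by flow cytometry.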

Assay [2] has as its system HCT-116. Put plainly: Cell cycle arrest in human HCT116 cells assessed as accumulation at G1 phase at 10 uM after 24 hrs by propidium iodide staining-based flow cytometric analysis (reference value: 48.1%). Type of assay: functional. The method in brief: as §1
The next assay deals with HeLa. The assay is described as follows: Antiproliferative activity against human HeLa cells after 72 hrs by MTT assay. Type of assay: functional, cell-based.
Assay [3] concerns HCT-116. Put plainly: Cell cycle arrest in human HCT116 cells assessed as accumulation at sub G1 phase at 10 uM after 24 hrs by propidium iodide staining-based flow cytometric analysis relative to control. The format is functional. The procedure, abridged: as §1
The subject of assay [4] is HCT-116. Put plainly: Cell cycle arrest in human HCT116 cells assessed as accumulation at G2/M phase at 10 uM after 24 hrs by propidium iodide staining-based flow cytometric analysis (reference value: 15.6%). The format is functional. The procedure, abridged:
as §1

Assay [5] concerns HCT-116. Put plainly: Cell cycle arrest in human HCT116 cells assessed as accumulation at sub G1 phase after 24 hrs by propidium iodide staining-based flow cytometric analysis. The format is functional. The procedure, abridged: as §1
For the next assay, the target named is Histone deacetylase. Put plainly: Inhibition of HDAC in human HeLa cell nuclear extract using fluor de Lys as substrate after 15 mins by fluorimetric analysis. Type of assay: protein assay. The method in brief:
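Fluorimetric HDAC kit assay: HeLa nuclear extract (15 μL) combined with 10 μL of 5× compound, then 25 μL fluorogenic substrate added; deacetylation ran 15 min at room temperature and was stopped with TSA-containing developer. Fluorescence read after a further 15 min at excitation 360 nm, emission 460 nm.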

The subject of assay [6] is HCT-116. The assay is described as follows: Cell cycle arrest in human HCT116 cells assessed as accumulation at sub G1 phase at 5 uM after 24 hrs by propidium iodide staining-based flow cytometric analysis relative to control. Type of assay: functional. The procedure, abridged: as §1
Assay [7] relates to HCT-116. The assay is described as follows: Cell cycle arrest in human HCT116 cells assessed as accumulation at S phase at 5 uM after 24 hrs by propidium iodide staining-based flow cytometric analysis (reference value: 36.3%). Type of assay: functional. The procedure, abridged: as §1
The test system of assay [8] is HCT-116. Put plainly: Cell cycle arrest in human HCT116 cells assessed as accumulation at sub G1 phase at 2.5 uM after 24 hrs by propidium iodide staining-based flow cytometric analysis relative to control. Type of assay: functional. The method in brief:
as §1

Assay [9] has as its system HCT-116. The assay is described as follows: Cell cycle arrest in human HCT116 cells assessed as accumulation at G1 phase at 2.5 uM after 24 hrs by propidium iodide staining-based flow cytometric analysis (reference value: 48.1%). Type of assay: functional. The method in brief:
as §1

Assay [10] deals with HCT-116. The assay is described as follows: Cell cycle arrest in human HCT116 cells assessed as accumulation at S phase at 2.5 uM after 24 hrs by propidium iodide staining-based flow cytometric analysis (reference value: 36.3%). Type of assay: functional. The method in brief:
as §1

The subject of assay [11] is HCT-116. Put plainly: Cell cycle arrest in human HCT116 cells assessed as accumulation at G2/M phase at 2.5 uM after 24 hrs by propidium iodide staining-based flow cytometric analysis (reference value: 15.6%). Type of assay: functional. The method in brief: as §1
Assay [12] relates to HCT-116. Put plainly: Cell cycle arrest in human HCT116 cells assessed as accumulation at G2/M phase at 5 uM after 24 hrs by propidium iodide staining-based flow cytometric analysis (reference value: 15.6%). Type of assay: functional. The procedure, abridged:
as §1

Assay [13] concerns HCT-116. The assay is described as follows: Cell cycle arrest in human HCT116 cells assessed as accumulation at G1 phase at 5 uM after 24 hrs by propidium iodide staining-based flow cytometric analysis (reference value: 48.1%). Type of assay: functional. The procedure, abridged:
as §1

For assay [14], the system named is HCT-116. The assay is described as follows: Antiproliferative activity against human HCT116 cells after 72 hrs by MTT assay. Type of assay: functional, cell-based. Conditions: HCT-116, 72 h.
Assay [15] addresses Histone deacetylase (Homo sapiens) (UniProt Q13547+O15379+Q9UBN7+Q92769+Q9UQL6+Q8WUI4+Q9BY41+Q96DB2+P56524+Q9UKV0+Q969S8). The following applies: HeLa, at 1 µM.
Another assay deals with MCF7. Put plainly: Antiproliferative activity against human MCF7 cells after 72 hrs by MTT assay. The following applies: MCF7, 72 h. The format is functional, cell-based.

Consider `O=C(CCCCCCOc1cccc(-c2nc(N3CCOCC3)c3sccc3n2)c1)NO`, for which the Activity in the assay with HCT-116 [1] is 20.8%; in the assay with HCT-116 [2] it was 50.3%; with HCT-116 [3], 44.5%; in the assay with HCT-116 [4] it was 26.5%; with HCT-116 [5] it was “Dose-dependent effect”; in the assay on HCT-116 [6], 42.2%. The Activity in the assay with HCT-116 [7] is 18.9%; in the assay on HCT-116 [8], 30.5%; with HCT-116 [9], 68.1%; with HCT-116 [10], 15.2%; with HCT-116 [11], 16.8%; with HCT-116 [12], 31.4%. In the assay on HCT-116 [13], the Activity is listed as 49.7%. Further, the concentration for half-maximal inhibition (IC50) in the assay on HeLa amounted to 4 µM; on Histone deacetylase, 0.38 µM; in the assay on HCT-116 [14], 4 µM; in the assay on MCF7, 4.8 µM. Moreover, the inhibition in assay [15] turned out to be 76.8%.
For the molecule `O=C(CCCCCCCOc1cccc(-c2nc(N3CCOCC3)c3sccc3n2)c1)NO`, the IC50 in the assay with HeLa is 11.9 µM; at Histone deacetylase, 0.61 µM; with HCT-116 [14], 6.1 µM; in the assay with MCF7, 11 µM. The same molecule registered an inhibition in assay [15] of 72%.
Turning to `O=C(CCCCCCOc1ccc(-c2nc(N3CCOCC3)c3sccc3n2)cc1)NO`, the figures for the IC50 in the assay with HeLa, in the assay with HCT-116 [14] and with MCF7 were 3 µM, 5.5 µM and 5.2 µM, respectively. In assay [15], this molecule returned an inhibition of 61.7%.
For the molecule `O=C(CCCCCCCCOc1ccc(-c2nc(N3CCOCC3)c3sccc3n2)cc1)NO`, the IC50 in the assay on HeLa came to 19 µM; with HCT-116 [14], 10.1 µM; with MCF7, 18 µM. This molecule returned an inhibition in [15] of 25.4%.
In the same order, the values of `O=C(CCCCCCCCOc1cccc(-c2nc(N3CCOCC3)c3sccc3n2)c1)NO` are 20 µM, above 20 µM, above 20 µM and 40.6%.
Regarding `O=C(CCCCCOc1ccc(-c2nc(N3CCOCC3)c3sccc3n2)cc1)NO`, the IC50 in the assay on HeLa was 12 µM; in the assay on HCT-116 [14] it was 14 µM; in the assay with MCF7, above 20 µM. Also, the inhibition in assay [15] is 18.8%.
In the case of `O=C(CCCCCCCOc1ccc(-c2nc(N3CCOCC3)c3sccc3n2)cc1)NO`, the IC50 in the assay with HeLa came to 7.4 µM; at Histone deacetylase it was 0.49 µM; in the assay with HCT-116 [14], 2.9 µM; in the assay with MCF7, 10 µM. In assay [15], this molecule registered an inhibition of 73.8%.
Take `O=C(CCCCCOc1cccc(-c2nc(N3CCOCC3)c3sccc3n2)c1)NO`: the IC50 worked out at 2.4 µM in the assay on HeLa, 12.2 µM in the assay on HCT-116 [14] and 9.9 µM with MCF7. The inhibition in [15] is 18.7%.
